Series [1] in a line: melting temperature; fluorescence melt of hairpins on a sequencing array, two-state fit, raised by 9.35 °C to match UV melts. Particulars: sodium 0.088 M. Summed up: (§1)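 Library hairpins on a sequenced MiSeq flow cell carried annealed Cy3 and quencher oligos, and their Cy3 fluorescence was imaged in 50 mM Na-HEPES pH 8.0 with 25 mM NaCl, in 2.5 °C steps up to 60 °C. Signals were normalised to Cy3 before quenching and to control constructs. Melting temperature and folding enthalpy were obtained from bootstrapped two-state fits, combined by inverse-variance weighting across four replicates, and the fitted temperatures were then raised by 9.35 °C to match UV melts.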

Series [2] is described as follows: folding enthalpy; higher = less favourable; fluorescence melt of hairpins on a sequencing array, two-state fit. To be noted: sodium 0.088 M. The method in brief:
as §1

Regarding GTATTCGAAAGAATATAC ((((((....)))..))), the Tm in series [1] stood at 33.5 °C. The folding enthalpy in series [2] was -13.8 kcal/mol.

GTATTCGGAAACGAGTAC (((.(((....))).))): in series [1], the Tm amounted to 43.6 °C. Besides, in series [2], the folding enthalpy was -28.6 kcal/mol.

Take GTATTGAAAAATAC (((((....))))): the Tm in series [1] worked out at 33.1 °C. Also, in series [2], the folding enthalpy is -15.3 kcal/mol.

Regarding GTATTGGGAAACCGATAC ((((.((....)).)))), the Tm in series [1] was 43.6 °C. Also, in series [2], the folding enthalpy was -35.7 kcal/mol.

As to GTATTTCGAAAGAATAC (((.(((....)))))), the Tm in series [1] was found to be 31.1 °C. Moreover, the folding enthalpy in series [2] is -14.1 kcal/mol.

Regarding GTATTTGGAAACAAGTAC (((.(((....))).))), the Tm in series [1] was 35.7 °C. In addition, the folding enthalpy in series [2] was -20.6 kcal/mol.

With GTATTTGGAAACGAATAC (((((.(....).))))), in series [1], the Tm was 35.8 °C. Moreover, the folding enthalpy in series [2] is -30.2 kcal/mol.

With GTCAAAACGAAAGTTGAC (((..(((....)))))), the Tm in series [1] was determined as 40.5 °C. Besides, the folding enthalpy in series [2] is -24.4 kcal/mol.

Regarding GTCAAACGAAAGTTAGAC (((.(((....))).))), the Tm in series [1] turned out to be 44.9 °C. In addition, the folding enthalpy in series [2] is -29.5 kcal/mol.

GTCAAAGAAATTTGAC ((((((....)))))): the Tm in series [1] came out at 45 °C. Moreover, in series [2], the folding enthalpy was -29.1 kcal/mol.

Turning to GTCAAAGGAAACTTCGAC (((.(((....))).))), the Tm in series [1] worked out at 31.1 °C. For the same sequence, the folding enthalpy in series [2] was -19.4 kcal/mol.

In the case of GTCAAATCGAAAGATGAC (((..(((....)))))), the Tm in series [1] was found to be 35.6 °C. In addition, the folding enthalpy in series [2] is -16.1 kcal/mol.

As for GTCAACCGAAAGGTGGAC (((.(((....))).))), the Tm in series [1] came out at 56.2 °C. Also, in series [2], the folding enthalpy was -30.5 kcal/mol.

Turning to GTCAACGAAAGTTAGGAC ((((((....)))..))), the Tm in series [1] stood at 31.8 °C. Further, the folding enthalpy in series [2] was -17.1 kcal/mol.

Turning to GTCAACGAAAGTTCTGAC ((((((....)))..))), the Tm in series [1] came to 25.9 °C. Also, in series [2], the folding enthalpy is -13.3 kcal/mol.

As for GTCAACGAAAGTTGCGAC ((((((....)))..))), in series [1], the Tm turned out to be 46.6 °C. Moreover, the folding enthalpy in series [2] was -17.7 kcal/mol.

As for GTCAACGAAAGTTGGGAC ((((((....)))..))), the Tm in series [1] was 32.7 °C. Further, in series [2], the folding enthalpy was -11.5 kcal/mol.

Take GTCAACGAAAGTTTAGAC ((((((....)))..))): in series [1], the Tm was 31.3 °C. Also, the folding enthalpy in series [2] is -16.1 kcal/mol.

Consider GTCAACGGAAACATTGAC (((((.(....).))))), for which the Tm in series [1] was 35.6 °C. The folding enthalpy in series [2] was -26.4 kcal/mol.

In the case of GTCAACTCGAAAGAGGAC (((..(((....)))))), the Tm in series [1] was found to be 33.2 °C. Moreover, the folding enthalpy in series [2] is -20.3 kcal/mol.

As to GTCAAGGGAAACCCTGAC ((((.((....)).)))), in series [1], the Tm amounted to 43.7 °C. In addition, in series [2], the folding enthalpy was -33.8 kcal/mol.

As for GTCAAGTCGAAAGACGAC (((..(((....)))))), the Tm in series [1] is 41.9 °C. Also, in series [2], the folding enthalpy was -15.4 kcal/mol.

With GTCAATCCGAAAGGAGAC (((..(((....)))))), in series [1], the Tm turned out to be 32.5 °C. Further, the folding enthalpy in series [2] was -20.3 kcal/mol.

Regarding GTCAATCGAAAGATAGAC (((.(((....))).))), the Tm in series [1] was determined as 43.5 °C. For the same sequence, the folding enthalpy in series [2] was -28.2 kcal/mol.

For GTCAATGGAAACATTGGC (.(((((....))))).), the Tm in series [1] was 48.4 °C. In series [2], the folding enthalpy was -27.7 kcal/mol.

For the sequence GTCACATCGAAAGATGAC (((..(((....)))))), the Tm in series [1] is 30.2 °C. In addition, in series [2], the folding enthalpy was -12.8 kcal/mol.

With GTCACCGAAAGGTCAGAC ((((((....)))..))), in series [1], the Tm is 32.2 °C. Besides, the folding enthalpy in series [2] is -14.5 kcal/mol.

Take GTCACCGAAAGGTTAGAC ((((((....)))..))): in series [1], the Tm stood at 39.4 °C. The folding enthalpy in series [2] is -17.1 kcal/mol.

In the case of GTCACGGGAAACCGTAAC ((.((((....)))).)), the Tm in series [1] was 36.1 °C. Besides, the folding enthalpy in series [2] was -16.5 kcal/mol.

Regarding GTCACTCGAAAGAGGAC (((.(((....)))))), in series [1], the Tm is 45.8 °C. In addition, the folding enthalpy in series [2] is -23.9 kcal/mol.

Regarding GTCACTGAAAAGTGAC ((((((....)))))), the Tm in series [1] came out at 63.3 °C. In series [2], the folding enthalpy was -33.2 kcal/mol.

For GTCACTGGAAACAATGAC ((((.((....)).)))), the Tm in series [1] was 35 °C. Moreover, the folding enthalpy in series [2] was -21.6 kcal/mol.

Consider GTCACTGGAAACAGCGAC (((.(((....))).))), for which the Tm in series [1] turned out to be 47.2 °C. Further, in series [2], the folding enthalpy was -35.2 kcal/mol.

Turning to GTCAGACGAAAGTCCGAC (((.(((....))).))), the Tm in series [1] was found to be 48.6 °C. Moreover, in series [2], the folding enthalpy was -26.5 kcal/mol.

As to GTCAGAGGAAACTCCGAC (((.(((....))).))), the Tm in series [1] is 34.7 °C. Moreover, in series [2], the folding enthalpy was -25.3 kcal/mol.

As to GTCAGAGGAAACTCTGAC (((((((....))))))), in series [1], the Tm worked out at 61.7 °C. For the same sequence, the folding enthalpy in series [2] was -37.9 kcal/mol.

In the case of GTCAGCCCGAAAGGGGAC (((..(((....)))))), the Tm in series [1] came out at 42.4 °C. For the same sequence, in series [2], the folding enthalpy was -13.7 kcal/mol.

Source of the values: the array DNA melting data of Ke et al. (doi:10.1101/2024.01.08.574731).
